# Data published in ChEMBL document CHEMBL2424622, “Development of amino-pyrimidine inhibitors of c-Jun N-terminal kinase (JNK): kinase profiling guided optimization of a 1,2,3-benzotriazole lead” (Bioorg Med Chem Lett, 2013).
# Tests used:
# [1] = target: Dual specificity mitogen-activated protein kinase kinase 1 (Homo sapiens) (UniProt Q02750); experiment: Competitive binding affinity to MEK1 (unknown origin) at 10 uM in presence of ATP relative to control
# [2] = target: T1, Serine/threonine-protein kinase LATS2 (Homo sapiens) (UniProt Q9NRM7); experiment: Competitive binding affinity to LATS2 (unknown origin) at 10 uM in presence of ATP relative to control
# T1 sequence (whole entry): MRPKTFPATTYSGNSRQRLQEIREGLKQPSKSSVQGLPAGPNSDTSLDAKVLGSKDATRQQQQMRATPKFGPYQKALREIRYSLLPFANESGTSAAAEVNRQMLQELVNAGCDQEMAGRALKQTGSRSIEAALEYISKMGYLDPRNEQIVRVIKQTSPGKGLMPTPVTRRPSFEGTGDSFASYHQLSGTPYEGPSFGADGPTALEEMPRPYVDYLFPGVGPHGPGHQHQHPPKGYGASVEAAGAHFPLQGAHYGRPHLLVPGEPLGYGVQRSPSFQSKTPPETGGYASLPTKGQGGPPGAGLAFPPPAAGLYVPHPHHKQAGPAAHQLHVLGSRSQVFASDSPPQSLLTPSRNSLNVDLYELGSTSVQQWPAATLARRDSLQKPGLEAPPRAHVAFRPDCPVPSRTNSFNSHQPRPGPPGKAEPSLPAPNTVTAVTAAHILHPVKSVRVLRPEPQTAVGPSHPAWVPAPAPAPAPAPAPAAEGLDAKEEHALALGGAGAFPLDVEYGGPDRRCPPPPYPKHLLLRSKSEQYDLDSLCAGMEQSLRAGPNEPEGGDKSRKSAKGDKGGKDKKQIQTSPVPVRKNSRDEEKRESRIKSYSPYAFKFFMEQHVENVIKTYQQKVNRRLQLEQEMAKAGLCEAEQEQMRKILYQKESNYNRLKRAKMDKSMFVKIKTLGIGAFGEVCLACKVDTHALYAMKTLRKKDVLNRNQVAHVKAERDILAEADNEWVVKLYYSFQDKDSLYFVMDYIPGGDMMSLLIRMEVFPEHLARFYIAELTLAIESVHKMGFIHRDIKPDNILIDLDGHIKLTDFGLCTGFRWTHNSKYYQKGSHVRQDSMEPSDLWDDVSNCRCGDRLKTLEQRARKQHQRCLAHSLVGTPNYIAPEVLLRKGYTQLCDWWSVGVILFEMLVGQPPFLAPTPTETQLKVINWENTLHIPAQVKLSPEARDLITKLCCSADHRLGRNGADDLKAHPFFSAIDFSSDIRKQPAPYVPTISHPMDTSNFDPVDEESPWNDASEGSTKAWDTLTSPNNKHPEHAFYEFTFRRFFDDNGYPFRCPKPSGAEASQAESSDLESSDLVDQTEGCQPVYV
# [3] = target: T2, Ephrin type-A receptor 1 (Homo sapiens) (UniProt P21709); experiment: Competitive binding affinity to EPHA1 (unknown origin) at 10 uM in presence of ATP relative to control
# T2 sequence (whole entry): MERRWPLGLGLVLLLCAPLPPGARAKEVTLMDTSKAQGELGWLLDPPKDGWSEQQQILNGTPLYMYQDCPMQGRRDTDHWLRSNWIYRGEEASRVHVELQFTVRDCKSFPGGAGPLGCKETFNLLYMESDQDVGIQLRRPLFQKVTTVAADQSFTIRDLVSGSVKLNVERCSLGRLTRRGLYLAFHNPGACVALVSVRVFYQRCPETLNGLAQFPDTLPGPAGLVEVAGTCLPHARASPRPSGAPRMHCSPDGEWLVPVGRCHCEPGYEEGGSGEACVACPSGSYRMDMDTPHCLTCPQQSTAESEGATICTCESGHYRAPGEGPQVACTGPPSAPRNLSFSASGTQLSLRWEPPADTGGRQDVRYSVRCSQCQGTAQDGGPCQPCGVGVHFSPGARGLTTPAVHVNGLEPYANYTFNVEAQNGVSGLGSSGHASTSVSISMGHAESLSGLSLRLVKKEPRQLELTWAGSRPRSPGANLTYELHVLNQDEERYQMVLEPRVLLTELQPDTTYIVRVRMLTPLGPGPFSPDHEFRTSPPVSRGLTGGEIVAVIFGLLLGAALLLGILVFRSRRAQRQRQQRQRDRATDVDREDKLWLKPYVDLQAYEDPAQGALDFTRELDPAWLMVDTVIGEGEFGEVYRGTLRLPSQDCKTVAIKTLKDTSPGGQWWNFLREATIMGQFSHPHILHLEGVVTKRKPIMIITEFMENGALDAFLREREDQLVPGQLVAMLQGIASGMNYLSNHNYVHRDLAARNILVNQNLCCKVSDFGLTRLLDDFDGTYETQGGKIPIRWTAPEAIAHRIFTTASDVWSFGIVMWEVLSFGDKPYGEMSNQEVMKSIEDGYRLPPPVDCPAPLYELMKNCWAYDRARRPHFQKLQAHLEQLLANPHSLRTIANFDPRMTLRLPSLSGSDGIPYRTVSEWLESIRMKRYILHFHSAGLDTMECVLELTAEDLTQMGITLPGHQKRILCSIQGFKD
# Outline: (§1)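 In vitro ATP-site competition binding assay, part of profiling against a diverse panel of 128 kinases. Each compound was tested at a single concentration of 10 µM. Kinome selectivity was summarized as S15 selectivity scores.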
# [4] = tested on: Epidermal growth factor receptor (Homo sapiens), P00533 [G719C]; experiment: Competitive binding affinity to EGFR G719C mutant (unknown origin) at 10 uM in presence of ATP relative to control; outline: as §1
# Chain of Epidermal growth factor receptor (Homo sapiens), P00533 [G719C] (P00533 whole entry G719C): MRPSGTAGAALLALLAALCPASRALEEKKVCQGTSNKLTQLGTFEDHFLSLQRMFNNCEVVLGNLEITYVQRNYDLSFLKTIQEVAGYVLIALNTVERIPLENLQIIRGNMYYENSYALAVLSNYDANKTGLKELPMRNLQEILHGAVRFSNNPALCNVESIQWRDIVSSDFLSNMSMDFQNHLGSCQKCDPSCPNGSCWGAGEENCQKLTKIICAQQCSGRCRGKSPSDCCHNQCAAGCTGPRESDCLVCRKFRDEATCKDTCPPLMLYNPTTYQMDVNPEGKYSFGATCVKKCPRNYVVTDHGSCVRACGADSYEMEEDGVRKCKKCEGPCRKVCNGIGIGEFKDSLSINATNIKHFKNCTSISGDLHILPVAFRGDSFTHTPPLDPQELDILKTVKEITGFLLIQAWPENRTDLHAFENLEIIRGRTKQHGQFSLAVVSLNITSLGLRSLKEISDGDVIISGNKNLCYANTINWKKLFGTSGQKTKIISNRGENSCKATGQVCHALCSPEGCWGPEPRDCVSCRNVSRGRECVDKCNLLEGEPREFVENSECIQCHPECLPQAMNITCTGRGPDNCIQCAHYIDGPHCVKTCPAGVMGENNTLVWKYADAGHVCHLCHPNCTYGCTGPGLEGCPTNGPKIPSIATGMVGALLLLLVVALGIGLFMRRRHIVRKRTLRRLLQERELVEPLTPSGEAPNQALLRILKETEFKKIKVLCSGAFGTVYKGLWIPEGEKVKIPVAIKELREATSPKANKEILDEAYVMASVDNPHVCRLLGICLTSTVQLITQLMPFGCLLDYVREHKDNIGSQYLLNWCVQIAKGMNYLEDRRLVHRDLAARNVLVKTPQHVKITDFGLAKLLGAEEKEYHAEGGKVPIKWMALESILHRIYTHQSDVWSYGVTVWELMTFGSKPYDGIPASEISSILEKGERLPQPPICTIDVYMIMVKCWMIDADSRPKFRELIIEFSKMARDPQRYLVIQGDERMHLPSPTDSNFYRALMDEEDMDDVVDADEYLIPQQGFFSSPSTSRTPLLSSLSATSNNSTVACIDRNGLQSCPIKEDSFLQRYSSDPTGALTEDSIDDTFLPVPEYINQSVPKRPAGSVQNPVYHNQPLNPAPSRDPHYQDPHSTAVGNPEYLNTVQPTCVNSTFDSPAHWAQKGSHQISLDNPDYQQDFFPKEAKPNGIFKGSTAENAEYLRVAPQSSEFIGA
# [5] = target: Serine/threonine-protein kinase PLK3 (Homo sapiens) (UniProt Q9H4B4); experiment: Competitive binding affinity to PLK3 (unknown origin) at 10 uM in presence of ATP relative to control
# Chain of Serine/threonine-protein kinase PLK3 (Homo sapiens) (Q9H4B4 whole entry, looked up): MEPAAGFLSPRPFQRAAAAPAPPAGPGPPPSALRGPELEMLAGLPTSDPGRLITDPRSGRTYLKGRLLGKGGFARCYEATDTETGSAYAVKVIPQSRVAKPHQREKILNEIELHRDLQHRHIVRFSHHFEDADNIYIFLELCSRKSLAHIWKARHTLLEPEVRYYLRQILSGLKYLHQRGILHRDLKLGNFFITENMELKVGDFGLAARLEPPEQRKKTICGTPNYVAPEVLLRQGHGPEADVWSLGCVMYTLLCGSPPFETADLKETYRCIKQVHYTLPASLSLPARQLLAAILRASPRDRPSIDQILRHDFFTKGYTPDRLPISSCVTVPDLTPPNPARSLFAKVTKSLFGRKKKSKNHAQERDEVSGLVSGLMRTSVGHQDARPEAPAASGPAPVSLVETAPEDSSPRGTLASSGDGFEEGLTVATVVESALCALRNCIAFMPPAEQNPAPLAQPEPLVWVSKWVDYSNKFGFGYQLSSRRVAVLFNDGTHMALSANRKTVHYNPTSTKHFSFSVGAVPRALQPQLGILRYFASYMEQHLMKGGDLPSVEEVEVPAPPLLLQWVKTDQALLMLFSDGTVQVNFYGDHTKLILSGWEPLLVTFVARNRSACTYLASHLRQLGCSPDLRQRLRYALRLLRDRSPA
# [6] = target: T3, Serine/threonine-protein kinase 4 (Homo sapiens) (UniProt Q13043); experiment: Competitive binding affinity to STK4 (unknown origin) at 10 uM in presence of ATP relative to control
# T3 sequence (whole entry): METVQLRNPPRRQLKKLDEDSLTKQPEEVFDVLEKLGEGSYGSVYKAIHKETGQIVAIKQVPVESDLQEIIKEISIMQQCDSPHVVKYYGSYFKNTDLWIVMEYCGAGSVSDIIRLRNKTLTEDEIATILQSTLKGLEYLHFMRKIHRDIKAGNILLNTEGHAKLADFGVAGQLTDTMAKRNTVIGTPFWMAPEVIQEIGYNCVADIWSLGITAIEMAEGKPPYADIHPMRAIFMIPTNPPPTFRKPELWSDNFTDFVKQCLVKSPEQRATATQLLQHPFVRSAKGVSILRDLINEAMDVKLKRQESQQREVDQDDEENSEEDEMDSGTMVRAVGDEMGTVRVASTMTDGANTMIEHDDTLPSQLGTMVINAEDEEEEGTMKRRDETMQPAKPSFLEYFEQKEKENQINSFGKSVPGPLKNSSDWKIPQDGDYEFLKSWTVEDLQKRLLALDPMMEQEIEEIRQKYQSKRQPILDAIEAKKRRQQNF
# Chain of Dual specificity mitogen-activated protein kinase kinase 1 (Homo sapiens) (Q02750 whole entry): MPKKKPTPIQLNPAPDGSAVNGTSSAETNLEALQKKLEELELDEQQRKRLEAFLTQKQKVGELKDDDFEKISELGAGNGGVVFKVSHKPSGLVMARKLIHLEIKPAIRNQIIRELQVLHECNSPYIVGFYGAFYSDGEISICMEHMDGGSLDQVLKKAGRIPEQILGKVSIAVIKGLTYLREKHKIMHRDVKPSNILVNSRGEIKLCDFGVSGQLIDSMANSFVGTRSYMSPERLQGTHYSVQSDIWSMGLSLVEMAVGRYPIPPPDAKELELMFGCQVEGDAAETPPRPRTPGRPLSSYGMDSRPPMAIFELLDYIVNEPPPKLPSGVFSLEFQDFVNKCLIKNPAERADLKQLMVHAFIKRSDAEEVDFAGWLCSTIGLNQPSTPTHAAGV
SMILES,inhibition [1] [%],inhibition [2] [%],inhibition [3] [%],inhibition [4] [%],inhibition [5] [%],inhibition [6] [%]
O[C@H]1CC[C@H](Nc2nccc(-n3ccc4ccccc43)n2)CC1,< 50,< 50,< 50,< 50,< 50,–
N[C@H]1CC[C@H](Nc2nccc(-n3nnc4ccccc43)n2)CC1,–,–,–,–,–,< 50
O[C@H]1CC[C@H](Nc2nccc(-n3nnc4ccccc43)n2)CC1,< 50,< 50,< 50,< 50,68,–
O[C@H]1CC[C@H](Nc2nccc(-n3ncc4ccccc43)n2)CC1,< 50,< 50,< 50,< 50,< 50,–
O=C([C@H]1CC[C@H](Nc2nccc(-n3nnc4ccccc43)n2)CC1)N1CCOCC1,–,–,–,–,–,< 50
O[C@H]1CC[C@H](Nc2nccc(-c3n[nH]c4ccccc34)n2)CC1,–,–,< 50,< 50,< 50,< 50
